Here are results for three compounds from ChEMBL document CHEMBL3588785 (J Med Chem, 2015).

Each structure is given as a SMILES string. pIC50: −log10 of the molar value. Converted amounts (≈) assume the structure as drawn. The source made the active and inactive calls. The rule behind the calls is not given here. Some results are limits rather than exact numbers.

The species named for series [1] is Homo sapiens. As to the kind of experiment: Selectivity for ERK (unknown origin) over MEK1 (unknown origin) at 1 uM. An outline of the steps:
(§1)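 Panel of 125 kinases screened with compound at 1 µM; kinases inhibited above 75% were recorded.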

Series [2] has as its target T1, Mitogen-activated protein kinase 1 (Homo sapiens, UniProt P28482). As to the kind of experiment: Inhibition of MEK U911-activated ERK2 (unknown origin) using Erktide as substrate preincubated with enzyme for 20 mins prior to substrate addition by RapidFire Mass Spectrometry in presence of ATP at Km concentration.
The nature of series [3]: Solubility of the compound in aqueous phosphate buffer at 25 degC at pH 7.4 after 24 hrs. Format: physicochemical.
The nature of series [4]: Stability in pH 7.4 buffer assessed as drug hydrolysis. The format is physicochemical. An outline of the steps: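 Compound held in pH 7.4 buffer alone at 37 °C, monitored over 11 hrs for hydrolysis.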
Series [5] deals with T1, Mitogen-activated protein kinase 1. In words: Inhibition of ERK2 in human A375 cells harboring B-RAF V600E mutant assessed as decrease in phospho-ERK2 level after 2 hrs by Cellomics ArrayScanTM VTI imaging analysis. The format is cell-based, A-375.
The species named for series [6] is Homo sapiens. As to the kind of experiment: Selectivity for ERK (unknown origin) over C-RAF (unknown origin) at 1 uM. An outline of the steps:
as §1

The nature of series [7]: Stability to hydrolysis in pH 7.4 buffer measured over 11 hrs at 37 degC.
In series [8] the target is T1, Mitogen-activated protein kinase 1. In words: Inhibition of MEK U911-activated ERK2 (unknown origin) using Erktide as substrate preincubated with enzyme for 20 mins prior to substrate addition by RapidFire Mass Spectrometry in presence of ATP at higher concentration.
The target of series [9] is Dual specificity mitogen-activated protein kinase kinase 1 (Homo sapiens, UniProt Q02750). As to the kind of experiment: Inhibition of MEK1 (unknown origin) autophosphorylation incubated with enzyme for 20 mins prior to ATP addition by ADP Glo kinase assay in presence of ATP at Km concentration. (In general: ADP-Glo first removes unused ATP, then detects ADP through luciferase.)

Series [10] concerns the target T2, Mitogen-activated protein kinase; ERK1/ERK2 (Homo sapiens, UniProt P27361+P28482). In words: Inhibition of ERK1/2 in human A375 cells harboring B-RAF V600E mutant assessed as decrease in phospho-RSK level after 2 hrs by Cellomics ArrayScanTM VTI imaging analysis. Conditions: a-375. The format is cell-based.
Series [11] concerns the target T1, Mitogen-activated protein kinase 1. In words: Covalent binding to ERK2 (unknown origin) after 2 hrs by mass spectrometry. An outline of the steps:
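ERK2 protein incubated with compound at 3-fold molar excess over protein, room temperature, 2 hours; sample diluted 10-fold and loaded immediately for intact-mass MS.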

A short description of series [12]: 1-Octanol-aqueous phosphate buffer partition coefficient, logD of the compound at pH 7.4. Format: physicochemical. An outline of the steps: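 Partition of compound between 1-octanol and aqueous phosphate buffer, pH 7.4; reported as distribution coefficient.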
The nature of series [13]: GSH reactivity assessed as half life.
The species named for series [14] is Homo sapiens. In words: Selectivity for ERK (unknown origin) over AUR-B (unknown origin) at 1 uM. The gist of the method:
as §1

For series [15], the species on record is Homo sapiens. As to the kind of experiment: Selectivity for ERK (unknown origin) over SRC (unknown origin) at 1 uM. An outline of the steps:
as §1

A short description of series [16]: Intrinsic clearance in human liver microsomes. The format is ADME. The settings on record: read-out: CLH.
The nature of series [17]: Clearance in mouse hepatocytes measured per 10^6 cells. Format: ADME, cell-based, Hepatocyte. Conditions: read-out: CLH.
The test system of series [18] is A-375. As to the kind of experiment: Antiproliferative activity against human A375 cells harboring B-RAF V600E mutant after 72 hrs by Cellomics ArrayScanTM VTI imaging analysis. The format is functional, cell-based. The settings on record: A-375, 72 h.
The species named for series [19] is Homo sapiens. As to the kind of experiment: Selectivity for ERK (unknown origin) over AUR-C (unknown origin) at 1 uM. The gist of the method: as §1
Series [20] deals with Hepatocyte. As to the kind of experiment: Intrinsic clearance in rat hepatocytes. The format is ADME, cell-based.
For series [21], the species on record is Homo sapiens. In words: Selectivity for ERK (unknown origin) over CDK7 (unknown origin) at 1 uM. The gist of the method:
as §1

Series [22] in a line: AUC (0 to t) in mouse at 100 mg/kg, po. Format: ADME, organism-based. Conditions: in vivo.
The target of series [23] is Mitogen-activated protein kinase 1 (Mus musculus) (UniProt P63085).
In series [24] the target is Mitogen-activated protein kinase 3 (Mus musculus) (UniProt Q63844). As to the kind of experiment: Binding affinity to ERK1 in mouse fibroblasts assessed as half-life.
Series [25] has as its target T2, Mitogen-activated protein kinase; ERK1/ERK2. Conditions: Calu-6, 500 nM.

Sequence of Dual specificity mitogen-activated protein kinase kinase 1 (Q02750 whole entry): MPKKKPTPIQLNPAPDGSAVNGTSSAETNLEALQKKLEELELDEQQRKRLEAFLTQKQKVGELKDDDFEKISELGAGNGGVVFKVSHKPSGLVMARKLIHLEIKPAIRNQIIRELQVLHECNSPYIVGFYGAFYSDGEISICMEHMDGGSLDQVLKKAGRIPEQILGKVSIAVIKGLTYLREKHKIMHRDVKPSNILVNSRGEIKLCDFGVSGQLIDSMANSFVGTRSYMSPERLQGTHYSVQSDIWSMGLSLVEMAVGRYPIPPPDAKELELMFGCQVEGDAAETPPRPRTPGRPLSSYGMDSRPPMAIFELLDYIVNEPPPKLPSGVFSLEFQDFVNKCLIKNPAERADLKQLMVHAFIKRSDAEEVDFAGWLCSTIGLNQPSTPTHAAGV
Sequence of Mitogen-activated protein kinase 3 (Mus musculus) (Q63844 whole entry): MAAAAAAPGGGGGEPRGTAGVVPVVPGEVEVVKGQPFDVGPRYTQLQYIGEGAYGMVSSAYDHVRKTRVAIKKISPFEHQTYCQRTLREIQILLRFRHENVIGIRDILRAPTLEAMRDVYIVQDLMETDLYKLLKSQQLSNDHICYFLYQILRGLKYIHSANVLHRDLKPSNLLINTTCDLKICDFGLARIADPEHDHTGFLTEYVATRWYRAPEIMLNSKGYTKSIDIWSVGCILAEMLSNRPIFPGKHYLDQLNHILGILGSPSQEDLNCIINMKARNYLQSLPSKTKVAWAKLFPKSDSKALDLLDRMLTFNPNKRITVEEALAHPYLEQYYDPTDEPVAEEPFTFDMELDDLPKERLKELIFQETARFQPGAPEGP
Sequence of Mitogen-activated protein kinase 1 (Mus musculus) (P63085 whole entry): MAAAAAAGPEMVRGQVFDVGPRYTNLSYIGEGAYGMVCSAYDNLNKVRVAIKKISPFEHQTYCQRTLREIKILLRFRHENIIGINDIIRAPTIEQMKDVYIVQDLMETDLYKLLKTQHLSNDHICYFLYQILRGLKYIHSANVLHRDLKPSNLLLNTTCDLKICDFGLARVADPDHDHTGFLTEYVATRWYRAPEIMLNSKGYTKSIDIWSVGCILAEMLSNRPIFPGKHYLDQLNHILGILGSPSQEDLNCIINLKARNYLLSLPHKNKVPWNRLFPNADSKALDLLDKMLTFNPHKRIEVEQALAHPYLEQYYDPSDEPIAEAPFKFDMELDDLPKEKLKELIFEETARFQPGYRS

Take `C=CS(=O)(=O)N1CCc2cnc(NC3CCOCC3)nc2C1`: the Selectivity ratio in [1] and in series [6] was 2 throughout. For the same compound, the pIC50 in series [2] was 6.43; in series [5], 6.62; in [8], 6.66; in series [9] it was less than 5.00. Moreover, in series [3], the concentration in solution (solubility at 24 h) was 760 µM (≈ 247 µg/mL). For the same compound, the Stability entry in series [4] and in series [7] was “Stable” each time. For the same compound, the half-maximal inhibitory concentration (IC50) in [10] worked out at 1100 nM. Further, in [11], the outcome was Active. Further, the logD in series [12] worked out at 1. Also, the T1/2 in series [13] was 0.257 h.
Regarding `C=CC(=O)Nc1ccccc1Nc1nc(NC2CCOCC2)ncc1C(F)(F)F`, the Selectivity ratio in [1], in series [14], in [15], in [6], in series [19] and in series [21] was 6 throughout. Further, the pIC50 was 8.16 in series [2]; 7.66 in series [5]; 7.28 in [18]; 8.07 in series [8]; less than 5.00 in series [9]. This compound also returned a solubility at 24 h in series [3] of 59 µM (≈ 24 µg/mL). Also, the microsomal CLint in series [16] was 38 µL/min/mg. The hepatocyte CLint in series [17] is 143 µL/min/1e6 cells. For the same compound, the CLH in series [20] amounted to 270 µL/min/mg. Besides, the IC50 in [10] came to 65 nM. In series [12], this compound registered a logD of 2.9. In addition, the AUC(0-t) in [22] is 21 µM·h.
Regarding `C=CC(=O)Nc1cnccc1Nc1nc(NC2CCOCC2)ncc1Cl`, the Selectivity ratio in [1] and in [6] was 2 in each case. The pIC50 in series [2] is 8.51; in [5] it was 8.17; in series [18], 7.39; in series [8] it was 8.52; in [9], less than 5.00. Besides, in [3], the concentration in solution (solubility at 24 h) came to 150 µM (≈ 56.2 µg/mL). In addition, the T1/2 in series [23] was determined as 54 h; in series [13] it was 0.7 h; in [24], 120 h. Moreover, the Stability entry in series [4] was “Stable”. For the same compound, the microsomal CLint in [16] amounted to 13 µL/min/mg. This compound also showed a CLH in series [20] greater than 250 µL/min/mg. Also, the IC50 in series [10] is 28 nM. In series [12], the logD was 2.3. Moreover, the inhibition entry in [25] is “Active”.

Usually pIC50 stands for the negative decadic logarithm of the IC50, by convention in mol/L. In general, solubility refers to the dissolved amount per volume that the medium holds. A higher solubility goes with much dissolved substance. Usually IC50 stands for the concentration at which inhibition is half-maximal. As usually defined, the logD is lipophilicity at a set pH, counting ionised and neutral species. The term AUC(0-t) denotes the area under the concentration-time curve up to a stated or last time point. High values mean high exposure, low ones low exposure.
